High-throughput results as filed in PubChem.
ABCB1 block = ABCB1 efflux pump inhibitors, primary screen, cell-based, multiplex, flow cytometry, ABCG2 counter-screen. ATP-dependent translocase ABCB1 (Homo sapiens), P08183. CCRF-Adr cells, JC-1 efflux. inhibition, % at 6.6 µM. 190,000 compounds, 0.067% hits; in the data active = inhibition above about 40%;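 note: 0% = vehicle and 100% = reference inhibitor; higher value means more JC-1 retained so stronger ABCB1 efflux block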
PKD1 kinase inh = inhibitors of human PKD1 kinase, biochemical, fluorescence polarization. AID 797, 2007. inhibition, % (no concentration beside the values). PKD1 kinase fluorescence polarization assay. Serine/threonine-protein kinase D1 (Homo sapiens), Q15139. 200,000 compounds, 0.056% hits; in the data active = inhibition above about 50%
NCF1 inh = p47phox/p22phox peptide binding inhibitors, primary screen, biochemical, uHTS, NADPH oxidase regulatory subunit; Neutrophil cytosol factor 1 (Homo sapiens), P14598; fluorescence polarization, 2 h; 220,000 compounds, 0.53% hits; AID 1274, 2008; inhibition, % at 24.7 µM;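 active = inhibition above about 30%, limit read from the data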;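 note: 0% = p47phox with labelled peptide and 100% = labelled peptide alone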
ABCG2 block = ABCG2 efflux pump inhibitors, primary screen, multiplex with ABCB1, IgMXP3 cells, flow cytometry | Broad substrate specificity ATP-binding cassette transporter ABCG2 (Homo sapiens), Q9UNQ0 | JC-1 efflux | inhibition, % at 6.6 µM | 190,000 compounds, 0.1% hits | AID 1325, 2008;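 active = inhibition above 80%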;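 note: 0% = DMSO and 100% = nicardipine control wells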
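Test system: ABCG2 IgMXP3 and barcoded ABCB1 CCRF-Adr cell mix; Schedule: cells with compound and JC-1, 10 min at 25 °C, rotating, no wash; Technique: flow cytometry of retained JC-1 fluorescence; Measure: % inhibition of efflux relative to nicardipine and DMSO; Controls: nicardipine high and DMSO low controls.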
PHOSPHO1 block = PubChem AID 1565. 290,000 compounds, 1.1% hits. inhibition, % at 13.3 µM. recombinant PHOSPHO1, absorbance phosphatase assay; in the data active = inhibition above about 60%
Target sequence (Q8TCT1 whole entry, looked up): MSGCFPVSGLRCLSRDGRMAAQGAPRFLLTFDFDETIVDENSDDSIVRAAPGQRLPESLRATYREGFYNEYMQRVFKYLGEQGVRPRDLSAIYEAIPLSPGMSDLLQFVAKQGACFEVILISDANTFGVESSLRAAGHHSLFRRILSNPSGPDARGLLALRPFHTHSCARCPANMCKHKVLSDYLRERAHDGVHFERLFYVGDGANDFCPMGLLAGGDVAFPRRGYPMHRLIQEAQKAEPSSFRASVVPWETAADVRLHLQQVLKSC
HSV replic up = enhancers of HSV replication in host cells, fold increase, host cell viability; HSV replication augmentation in cells; maximum fold increase; 220,000 compounds, 0.005% hits; AID 1956, 2009; in the data active = maximum fold increase above about 1.5; tested in PC3 cells
Numbers without * were called inactive; i = inactive; . = no result given; ! = a repeat was not active. An excerpt weighted towards active compounds, which were near 1.6% of everything screened.

SMILES | ABCB1 block | PKD1 kinase inh | NCF1 inh | ABCG2 block | PHOSPHO1 block | HSV replic up
Cc1ccc(-c2cc(-c3ccc(Cl)cc3)c(C#N)c(N)n2)o1 | -0.6 | -2.0 | 0.7 | -0.3 | 72.0* | i
CC(C)CSc1nc2c(c(=O)[nH]c(=O)n2C)n1CC(O)COc1cccc2ccccc12 (stereo not drawn) | 0.3 | -7.9 | 10.6 | 0.9 | 87.8* | i
CCOc1ccccc1CNC(=O)CCNS(=O)(=O)c1ccc2[nH]c(=O)oc2c1 | . | . | . | . | 15.9 | .
CCCC(C)C(=O)Nc1nc(C)c(-c2csc(Nc3ccc(Cl)cc3)n2)s1 (stereo not drawn) | 0.0 | -5.7 | -62.8 | 1.4 | 20.1 | i
CC(=O)c1cccc(N2C(=NC(=O)C3CC3)SC3CS(=O)(=O)CC32)c1 (stereo not drawn) | . | . | . | . | -3.6 | .
Cn1cc(CN2CCC(C(O)c3cccs3)CC2)c(-c2cccc(Cl)c2)n1 (stereo not drawn) | 0.4 | 3.0 | -1.2 | 1.2 | 8.9 | i
CN1CCN(CCCN2c3ccccc3Sc3ccc(Cl)cc32)CC1 | 1.4 | -1.6 | 109.9*! | 4.9 | 25.5 | i
CN(C(=O)c1ccoc1)c1ccc2ccccc2c1 | . | . | . | . | 12.3 | .
CCC(=O)n1nc(-c2ccco2)nc1N | 0.0 | -4.8 | -4.7 | 0.5 | 66.8* | i
Cc1nc(NC(C)C(=O)O)c2nc(C)oc2n1 (stereo not drawn) | 0.0 | 7.4 | -12.1 | 0.1 | 62.3* | i
COc1ccccc1NC(=S)NNC(=O)c1cc(C)nn1C | -0.1 | -1.8 | -15.1 | 7.0 | 67.3* | i
O=C(NNC(=S)NC(=O)c1cccnc1)c1ccc(F)cc1 | . | . | -7.2 | . | 85.0* | i
Cc1ccc(N2CCN(C(=O)c3ccccc3)CC2)c(C)c1 | 0.6 | -7.5 | 91.5* | 0.9 | 7.0 | i
COc1ccc(CSc2nnnn2-c2ccccc2)cc1 | 1.0 | 1.2 | -9.6 | 7.6 | 9.4 | .
COc1ccc(-c2nc3ccccc3c(=O)n2-c2c(C)n(C)n(-c3ccccc3)c2=O)cc1 | . | . | -1.0 | . | 23.7 | i
CCN(CC)C(=O)CNC(=S)N(CCCN1CCOCC1)Cc1cccs1 | 0.7 | -0.4 | -4.1 | 4.1 | -5.2 | i
CCc1ccccc1NC(=O)N1CCC(NC(=O)C(Cc2ccccc2)NC(C)=O)CC1 (stereo not drawn) | 0.9 | 5.1 | -1.8 | 1.5 | 35.3 | i
COc1cccc(/C=N/n2c(=S)n(C)c3ccccc32)c1OC | 0.1 | 1.4 | -2.2 | 4.4 | 73.3* | i
CCCCn1nnc(NC(=S)NC(=O)c2ccc(OCC)c([N+](=O)[O-])c2)n1 | . | . | . | . | 27.0 | .
O=C(NNC(=O)C1CC(c2cccs2)=NO1)Nc1ccc(Cl)cc1 (stereo not drawn) | . | . | . | . | 5.1 | .
O=C(CSc1nnc(-c2ccc(OC(F)F)cc2)o1)NC(=O)NCc1ccco1 | 0.0 | -11.3 | -4.7 | 8.7 | 73.7* | i
Cc1cccc(SC2CCN(Cc3nc(CC4CC4)no3)CC2)c1 | -0.5 | -7.3 | 40.6* | 1.7 | 35.4 | i
C/C(=N/NC(=O)NC12CC3CC(CC(C3)C1)C2)c1ccccc1 | . | . | . | . | 19.9 | .
CCn1c2c(c(C)cc1=O)C(=O)CC(C)(C)C2 | 0.8 | -7.6 | -0.5 | 1.7 | 6.9 | i
CC(C)(CNC(=O)COc1ccccc1Cc1ccccc1)N1CCOCC1 | 0.0 | -5.8 | . | 3.4 | -12.7 | i
COc1ccc(NC(=O)CNc2cc(S(=O)(=O)N3CCOCC3)ccc2NCC2CCCO2)cc1 (stereo not drawn) | 1.1 | -2.7 | -11.2 | 15.4 | 0.3 | i
O=C(CSc1ncccc1-c1nc2ccccc2[nH]1)N1CCN(c2ccccc2F)CC1 | 3.0 | 3.4 | -26.6 | 0.7 | 88.4* | i
O=C(c1ccc(Cl)cc1)N1CCCC(C(=O)N2CCc3ccccc3C2)C1 (stereo not drawn) | . | . | -12.6 | . | 60.5* | i
FC(F)(F)c1cc(Oc2ccccc2)nc(-c2ccccn2)n1 | 2.0 | -17.7 | 0.7 | 25.7 | 48.1 | i
N/C(=N\OC(=O)COc1ccc2ccccc2c1)c1cccnc1 | 0.1 | 3.4 | 3.2 | 2.6 | -68.1 | i
